Measurements published in ChEMBL document CHEMBL1275434, “In vitro evaluation of CBR-2092, a novel rifamycin-quinolone hybrid antibiotic: studies of the mode of action in Staphylococcus aureus” (Antimicrob Agents Chemother, 2008).
In brackets after ≈: the same amount, converted by molar mass. Activity calls are given as the source filed them. The rule behind the calls is not given here.

Key:
Staphylococcus aureus [1] = assay: Antimicrobial activity against wild-type Staphylococcus aureus CB190 by agar dilution method; assay type: functional
How it was run: (§1)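 CLSI agar dilution MIC with cation-adjusted Mueller-Hinton (MHII) agar as the base medium.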

Staphylococcus aureus [2] = assay: Antimicrobial activity against Staphylococcus aureus CB1947 harboring rpoB H481Y, gyrA S84L, E697 deficient gyrA, parC G167V mutant genes selected after CBR-2092 exposure for 20 days by broth microdilution method; conditions: CB1947, 480 h
Staphylococcus aureus [3] = assay: Antimicrobial activity against Staphylococcus aureus CB1884 harboring rpoB R484H mutant gene, L520 deficient gyrA gene, gyrA S84L mutant gene, R236 duplicated par C gene and parC H103Y mutant gene by agar dilution method; assay type: functional
How it was run: (§2)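 CLSI agar dilution MIC on MHII base medium against stepwise-passage isolates; passage was in MHII broth without polysorbate 80, daily at 37°C.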

Staphylococcus aureus [4] = assay: Activity at Staphylococcus aureus wild-type GyrA
How it was run: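 Recombinant S. aureus gyrase (wild-type GyrA with His-tagged GyrB; 250 U per μg). SDS/proteinase K stop. Gel quantitation of linear cleavage product gave CC50, the mean of two or more assays.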

Staphylococcus aureus [5] = assay: Antimicrobial activity against rifampin-sensitive Staphylococcus aureus CB190 harboring rpoB Q468L mutant gene by broth microdilution method; assay type: functional
How it was run: (§3)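 CLSI broth microdilution MIC in cation-adjusted Mueller-Hinton (MHII) broth supplemented with 0.002% (vol/vol) polysorbate 80, included to limit compound loss to plastic surfaces.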

Staphylococcus aureus [6] = assay: Antimicrobial activity against wild-type Staphylococcus aureus CB190 by broth microdilution method; assay type: functional; how it was run: as §3
Staphylococcus aureus [7] = assay: Inhibition of RNA synthesis in Staphylococcus aureus CB190 assessed as decrease in [5,6-3H]uridine incorporation at 0.5 ug/ml; assay type: functional, organism-based
Staphylococcus aureus [8] = assay: Antimicrobial activity against Staphylococcus aureus CB370 harboring rifampin-resistant rpoB H481Y mutant gene by broth microdilution method; assay type: functional; how it was run: as §3
Staphylococcus aureus [9] = assay: Antimicrobial activity against Staphylococcus aureus CB1419 harboring rpoB H481Y and gyrA G572D mutant genes selected after 0.1 ug/ml drug exposure by broth microdilution method
Staphylococcus aureus [10] = assay: Inhibition of DNA synthesis in quinolone-resistant Staphylococcus aureus CB814 harboring gyrA S84L and parC S80F mutant genes assessed as decrease in [methyl-3H]thymidine incorporation at 0.5 ug/ml; assay type: functional, organism-based
How it was run: (§4)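 Macromolecular synthesis time course in S. aureus, measuring incorporation of [methyl-3H]thymidine (DNA), [5,6-3H]uridine (RNA) or [2,3-3H]D-alanine (cell wall). At each time point, incorporation is expressed as percent of the DMSO-treated control culture. Incorporation at time zero is set to 100%.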

Staphylococcus aureus [11] = assay: Antimicrobial activity against rifampin-sensitive Staphylococcus aureus CB190 harboring rpoB H472 mutant gene by broth microdilution method; assay type: functional; how it was run: as §3
Staphylococcus aureus [12] = assay: Inhibition of protein synthesis in Staphylococcus aureus CB190 assessed as decrease in L-[3,4,5-3H]leucine incorporation at 0.5 ug/ml; assay type: functional, organism-based
Staphylococcus aureus [13] = assay: Antimicrobial activity against rifampin-sensitive Staphylococcus aureus CB190 harboring rpoB E473 mutant gene by broth microdilution method; assay type: functional; how it was run: as §3
Staphylococcus aureus [14] = assay: Antimicrobial activity against Staphylococcus aureus CB1952 harboring rpoB S486L, gyrA […], gyrA E88Q, gyrA G532S, parC S80F, parC E84L mutant genes selected after CBR-2092 exposure for 21 days by agar dilution method; assay type: functional; conditions: CB1952, 504 h
How it was run: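 CLSI agar dilution MIC on MHII base medium against strains from multistep passage (up to 20–21 days) of parents with preexisting rifamycin and/or quinolone resistance.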

Staphylococcus aureus [15] = assay: Antimicrobial activity against Staphylococcus aureus CB1954 harboring rpoB H481Y, gyrA S84L, K809 deficient gyrA, parC S80F, parC A523D mutant genes selected after CBR-2092 exposure for 7 days by broth microdilution method; assay type: functional; conditions: CB1954, 168 h; how it was run: as §3
Staphylococcus aureus [16] = assay: Inhibition of cell wall synthesis in rifamycin-resistant Staphylococcus aureus CB370 harboring rpoB H481Y mutant gene assessed as decrease in [2,3-3H]D-alanine incorporation at 0.5 ug/ml; assay type: functional, organism-based
How it was run: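 Time-course radiolabel incorporation in S. aureus cultures with test agent. Precursors: [methyl-3H]thymidine (DNA), [5,6-3H]uridine (RNA), L-[3,4,5-3H]leucine (protein), [2,3-3H]D-alanine (cell wall). At each time point, incorporation with agent is expressed relative to the DMSO-treated control culture as percent incorporation. Time-zero incorporation is set to 100%.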

Staphylococcus aureus [17] = assay: Inhibition of DNA synthesis in rifamycin-resistant Staphylococcus aureus CB370 harboring rpoB H481Y mutant gene assessed as decrease in [methyl-3H]thymidine incorporation at 0.5 ug/ml; assay type: functional, organism-based; how it was run: as §4
Staphylococcus aureus [18] = assay: Antimicrobial activity against Staphylococcus aureus CB1883 harboring rpoB R484H mutant gene, L520 deficient gyrA gene, gyrA S84L mutant gene and R236 duplicated par C gene by broth microdilution method; assay type: functional
How it was run: (§5)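 CLSI broth microdilution MIC in MHII broth with 0.002% (vol/vol) polysorbate 80. Isolates came from daily stepwise broth passage at sub-MIC drug (MHII without polysorbate 80, 10^6 CFU/ml inoculum, 20–24 h shaking at 37°C), were purified drug-free, and were sequenced at target loci.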

Staphylococcus aureus [19] = assay: Antimicrobial activity against rifampin-sensitive Staphylococcus aureus CB190 harboring rpoB D471Y mutant gene by broth microdilution method; assay type: functional; how it was run: as §3
Staphylococcus aureus [20] = assay: Antimicrobial activity against Staphylococcus aureus CB1881 harboring rpoB R484H mutant gene and L520 deficient gyrA gene by broth microdilution method; assay type: functional; how it was run: as §5
Staphylococcus aureus [21] = assay: Antimicrobial activity against rifampin-sensitive Staphylococcus aureus CB190 harboring rpoB H481Y mutant gene by broth microdilution method; assay type: functional; how it was run: as §3
Staphylococcus aureus [22] = assay: Antimicrobial activity against Staphylococcus aureus CB1882 harboring rpoB R484H mutant gene, L520 deficient gyrA gene and R236 duplicated parC gene by agar dilution method; assay type: functional; how it was run: as §2
Staphylococcus aureus [23] = assay: Antimicrobial activity against Staphylococcus aureus CB1416 harboring rpo BH481Y and gyrA L795S mutant genes selected after 0.1 ug/ml drug exposure by broth microdilution method
Staphylococcus aureus [24] = assay: Antimicrobial activity against Staphylococcus aureus CB814 harboring fluoroquinolone-resistant gyrA S84L and parC S80F mutant genes by broth microdilution method; assay type: functional; how it was run: as §3
Staphylococcus aureus [25] = assay: Antimicrobial activity against rifampin-sensitive Staphylococcus aureus CB190 harboring rpo BH481D mutant gene by broth microdilution method; assay type: functional; how it was run: as §3
Staphylococcus aureus [26] = assay: Antimicrobial activity against Staphylococcus aureus CB1522 harboring by broth microdilution method; assay type: functional
Staphylococcus aureus [27] = assay: Antimicrobial activity against Staphylococcus aureus CB1884 by broth microdilution method; assay type: functional; how it was run: as §5
Staphylococcus aureus [28] = assay: Antimicrobial activity against Staphylococcus aureus CB809 harboring rpoB H481Y and parC S80F mutant genes by broth microdilution method
Staphylococcus aureus [29] = assay: Antimicrobial activity against Staphylococcus aureus CB815 harboring rpoB H481Y, gyrA […] and parC S80F mutant genes by agar dilution method; assay type: functional; how it was run: as §1
Staphylococcus aureus [30] = assay: Activity at Staphylococcus aureus wild-type DNA topoisomerase 4 subunit ParC
How it was run: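 Recombinant S. aureus topoisomerase IV (wild-type ParC with ParE; specific activity 25 to 30 U per μg). Stopped with SDS/proteinase K. Linear DNA quantified on gel; CC50 is the mean of two or more assays.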

CO[C@H]1/C=C/O[C@@]2(C)Oc3c(C)c(O)c4c(O)c(c(/C=N/N5CCC(N(C)C6([C@@H]7CCN(c8c(F)cn9c(=O)c(C(=O)O)cc(C%10CC%10)c9c8C)C7)CC6)CC5)c(O)c4c3C2=O)NC(=O)/C(C)=C\C=C\[C@H](C)[C@H](O)[C@@H](C)[C@@H](O)[C@@H](C)[C@H](OC(C)=O)[C@@H]1C showed an MIC (Staphylococcus aureus [1]) of 0.008 µg/mL (≈ 0.00664 µM), an MIC (Staphylococcus aureus [2]) of 4 µg/mL (≈ 3.32 µM) and an MIC (Staphylococcus aureus [3]) of 4 µg/mL (≈ 3.32 µM). For the same compound, the CC50 (Staphylococcus aureus [4]) was 1500 nM, the MIC (Staphylococcus aureus [5]) was 0.25 µg/mL (≈ 0.207 µM) and the MIC (Staphylococcus aureus [6]) was 0.015 µg/mL (≈ 0.0124 µM). The Activity (Staphylococcus aureus [7]) was “Active”, the MIC (Staphylococcus aureus [8]) was 0.12 µg/mL (≈ 0.0996 µM) and the MIC (Staphylococcus aureus [9]) was 1 µg/mL (≈ 0.83 µM). For the same compound, the Activity (Staphylococcus aureus [10]) was “Active”, the MIC (Staphylococcus aureus [11]) was 0.12 µg/mL (≈ 0.0996 µM) and the Activity (Staphylococcus aureus [12]) was “Active”. The MIC (Staphylococcus aureus [13]) was 0.25 µg/mL (≈ 0.207 µM), the MIC (Staphylococcus aureus [14]) was 4 µg/mL (≈ 3.32 µM) and the MIC (Staphylococcus aureus [15]) was 16 µg/mL (≈ 13.3 µM). For the same compound, the Activity (Staphylococcus aureus [16]) was “Active”, the Activity (Staphylococcus aureus [17]) was “Active” and the MIC (Staphylococcus aureus [18]) was 8 µg/mL (≈ 6.64 µM). It also gave an MIC (Staphylococcus aureus [19]) of 0.25 µg/mL (≈ 0.207 µM), an MIC (Staphylococcus aureus [20]) of 0.5 µg/mL (≈ 0.415 µM) and an MIC (Staphylococcus aureus [21]) of 0.12 µg/mL (≈ 0.0996 µM). For the same compound, the MIC (Staphylococcus aureus [22]) was 0.5 µg/mL (≈ 0.415 µM), the MIC (Staphylococcus aureus [23]) was 0.5 µg/mL (≈ 0.415 µM) and the MIC (Staphylococcus aureus [24]) was 0.015 µg/mL (≈ 0.0124 µM). The MIC (Staphylococcus aureus [25]) was 0.25 µg/mL (≈ 0.207 µM), the MIC (Staphylococcus aureus [26]) was 0.25 µg/mL (≈ 0.207 µM) and the MIC (Staphylococcus aureus [27]) was 64 µg/mL (≈ 53.1 µM). The MIC (Staphylococcus aureus [28]) was 0.25 µg/mL (≈ 0.207 µM), the MIC (Staphylococcus aureus [29]) was 0.25 µg/mL (≈ 0.207 µM) and the CC50 (Staphylococcus aureus [30]) was 1700 nM.
